Experimental data from ChEMBL document CHEMBL5678813, “Optimization of a novel series of N-phenylindoline-5-sulfonamide-based acyl CoA:monoacylglycerol acyltransferase-2 inhibitors: Mitigation of CYP3A4 time-dependent inhibition and phototoxic liabilities” (Bioorg Med Chem, 2015).

Columns and labels:
[1] = target: T1, CYP1A2 (Homo sapiens, UniProt P05177); assay: Reversible inhibition of CYP1A2 in human liver microsomes using tacrine as substrate at 10 uM incubated for 10 mins by LC/MS/MS analysis relative to control; format: ADME, Microsome; settings: probe tacrine
T1 sequence (P05177 whole entry): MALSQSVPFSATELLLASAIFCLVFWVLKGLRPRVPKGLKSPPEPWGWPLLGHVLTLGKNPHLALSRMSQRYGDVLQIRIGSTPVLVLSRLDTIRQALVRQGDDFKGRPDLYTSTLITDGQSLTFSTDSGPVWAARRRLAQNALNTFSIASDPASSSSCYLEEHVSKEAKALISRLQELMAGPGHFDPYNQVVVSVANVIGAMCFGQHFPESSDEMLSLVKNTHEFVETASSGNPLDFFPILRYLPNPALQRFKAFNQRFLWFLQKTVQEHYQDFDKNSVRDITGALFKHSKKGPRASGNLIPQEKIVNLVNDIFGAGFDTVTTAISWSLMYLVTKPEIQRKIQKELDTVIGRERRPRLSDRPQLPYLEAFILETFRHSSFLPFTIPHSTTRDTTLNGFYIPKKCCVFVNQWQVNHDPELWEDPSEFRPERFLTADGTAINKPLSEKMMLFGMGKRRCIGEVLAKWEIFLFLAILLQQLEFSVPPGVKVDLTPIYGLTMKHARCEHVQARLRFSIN
Summary of the method: (§1)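 Human liver microsomes at 0.1 mg/mL incubated 10 min at 37 °C with isoform-specific substrate and 10 µM test compound. Pairs: 1A2 tacrine/1-hydroxytacrine; 2C8 paclitaxel/6α-hydroxypaclitaxel; 2C9 tolbutamide/4-hydroxytolbutamide; 2D6 dextromethorphan/dextrorphan; 3A4 midazolam/1'-hydroxymidazolam. Stopped with acetonitrile/water; metabolite measured by LC/MS/MS.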

[2] = Oral bioavailability in mouse at 1 mg/kg administered as cassette dose by LC/MS/MS analysis; format: ADME, organism-based; settings: in vivo
Summary of the method: (§2)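 Non-fasted mice dosed by cassette, iv 0.1 mg/kg or po 1 mg/kg suspended in 0.5% methylcellulose aqueous solution; plasma obtained from blood by centrifugation, deproteinized with acetonitrile, and compound concentrations measured by LC/MS/MS.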

[3] = target: T2, CYP2C8 (Homo sapiens, UniProt P10632); assay: Reversible inhibition of CYP2C8 in human liver microsomes using paclitaxel as substrate at 10 uM incubated for 10 mins by LC/MS/MS analysis relative to control; format: ADME, Microsome; settings: probe paclitaxel; summary of the method: as §1
T2 sequence (P10632 whole entry): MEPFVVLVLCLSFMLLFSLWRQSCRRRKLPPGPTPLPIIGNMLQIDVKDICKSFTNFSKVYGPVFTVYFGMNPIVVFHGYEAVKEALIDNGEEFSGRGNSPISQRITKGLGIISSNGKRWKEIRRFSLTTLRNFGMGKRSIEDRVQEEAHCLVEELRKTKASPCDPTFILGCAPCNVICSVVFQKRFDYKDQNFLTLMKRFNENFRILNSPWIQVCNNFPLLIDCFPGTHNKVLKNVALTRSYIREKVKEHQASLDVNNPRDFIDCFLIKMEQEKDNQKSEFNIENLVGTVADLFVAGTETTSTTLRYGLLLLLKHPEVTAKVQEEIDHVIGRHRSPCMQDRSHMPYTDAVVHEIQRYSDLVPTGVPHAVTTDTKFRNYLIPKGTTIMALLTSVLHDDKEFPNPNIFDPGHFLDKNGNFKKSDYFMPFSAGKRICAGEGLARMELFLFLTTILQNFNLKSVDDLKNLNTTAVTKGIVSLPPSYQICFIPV

[4] = tested on: Mus musculus; assay: In vivo inhibition of MGAT2 in olive oil-induced C57BL/6J mouse model of hypertriglyceridemia assessed as reduction in plasma chylomicron triglyceride level preadministered orally with compound for 6 hrs followed by Pluronic F127 addition for 30 mins and further treated with olive oil for 4 hrs by automatic analyzer; format: functional; settings: dose 0.3-3 mg/kg, route po, time 10.5 hrs
Summary of the method: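 Male C57BL/6J mice (20–25 g) fasted overnight and dosed orally at 0.3, 1 or 3 mg/kg. Olive oil (8 mL/kg po) or water given 6 h later, with Pluronic F127 500 mg/kg i.p. 30 min before oil. Tail-vein plasma taken at 0, 2 and 4 h and TG measured by automatic analyzer. CM/TG = oil-group TG minus water-group TG; AUC over 4 h; n = 5, mean ± SD; Williams' test vs vehicle.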

[5] = tested on: NIH3T3; assay: Cytotoxicity against BALB/c mouse 3T3 cells assessed as reduction in cell viability at 6.25 uM incubated for 1 hrs in absence of UV irradiation by Celltiter-Glo assay relative to control; format: toxicity, cell-based; settings: nih3t3, 1 h
Summary of the method: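 BALB/c 3T3 cells seeded at 2.5 × 10^3 cells/well and grown 1 day. Compound at 6.25 µM in EBSS with 1 mM HEPES, preincubated 1 h. Plate kept dark (–UV) while the paired plate was irradiated. Medium replaced, cultured 24 h more. Viability read as cellular ATP by CellTiter-Glo, % of 1% DMSO control; n = 3, mean ± SD.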

[6] = AUC in mouse at 1 mg/kg, po administered as cassette dose by LC/MS/MS analysis; format: ADME, organism-based; settings: in vivo; summary of the method: as §2
[7] = 1-Octanol/aqueous buffer partition coefficient, logD of the compound at pH 7.4 by HPLC analysis; format: physicochemical
[8] = target: CYP2C9 (Homo sapiens, UniProt P11712); assay: Reversible inhibition of CYP2C9 in human liver microsomes using tolbutamide as substrate at 10 uM incubated for 10 mins by LC/MS/MS analysis relative to control; format: ADME, Microsome; settings: probe tolbutamide; summary of the method: as §1
[9] = Total clearance in mouse at 0.1 mg/kg, iv administered as cassette dose by LC/MS/MS analysis; format: ADME, organism-based; settings: in vivo; summary of the method: as §2
[10] = target: CYP2D6 (Homo sapiens, UniProt P10635); assay: Reversible inhibition of CYP2D6 in human liver microsomes using dextromethorphan as substrate at 10 uM incubated for 10 mins by LC/MS/MS analysis relative to control; format: ADME, Microsome; settings: probe dextromethorphan; summary of the method: as §1
Sequence of CYP2D6 (P10635 whole entry): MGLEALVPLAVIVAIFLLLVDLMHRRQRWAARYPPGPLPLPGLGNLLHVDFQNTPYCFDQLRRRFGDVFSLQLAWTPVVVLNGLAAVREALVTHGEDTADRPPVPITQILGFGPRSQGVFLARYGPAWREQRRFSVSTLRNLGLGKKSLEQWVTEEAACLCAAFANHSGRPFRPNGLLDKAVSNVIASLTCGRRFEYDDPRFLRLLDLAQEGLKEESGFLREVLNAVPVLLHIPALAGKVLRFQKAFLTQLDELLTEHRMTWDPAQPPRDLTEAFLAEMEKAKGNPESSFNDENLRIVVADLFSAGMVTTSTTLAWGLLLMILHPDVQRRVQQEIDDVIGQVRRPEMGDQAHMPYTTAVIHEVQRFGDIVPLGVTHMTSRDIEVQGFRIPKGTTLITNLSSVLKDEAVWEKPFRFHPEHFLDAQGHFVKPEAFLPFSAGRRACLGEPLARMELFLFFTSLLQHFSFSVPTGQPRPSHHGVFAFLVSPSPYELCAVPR

Sequence of CYP2C9 (P11712 whole entry): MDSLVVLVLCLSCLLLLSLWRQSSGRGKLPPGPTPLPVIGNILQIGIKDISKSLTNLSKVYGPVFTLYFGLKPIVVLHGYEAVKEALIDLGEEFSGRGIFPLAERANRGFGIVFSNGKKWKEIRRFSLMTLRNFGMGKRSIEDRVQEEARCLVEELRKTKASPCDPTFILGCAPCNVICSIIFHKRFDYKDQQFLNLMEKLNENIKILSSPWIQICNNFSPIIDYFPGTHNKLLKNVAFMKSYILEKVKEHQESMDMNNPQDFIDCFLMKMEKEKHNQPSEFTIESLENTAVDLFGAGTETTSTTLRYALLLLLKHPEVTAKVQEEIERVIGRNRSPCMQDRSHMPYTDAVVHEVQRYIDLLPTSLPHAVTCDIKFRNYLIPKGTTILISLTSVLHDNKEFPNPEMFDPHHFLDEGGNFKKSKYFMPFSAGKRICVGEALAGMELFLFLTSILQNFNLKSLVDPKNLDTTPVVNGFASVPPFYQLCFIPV

- inhibition at 10 min, 10 µM [1]: < 10%
- bioavailability [2]: 50%
- inhibition at 10 min, 10 µM [3]: 32%
- AUC [6]: 2440 ng·h/mL
- logD [7]: 2.8
- inhibition at 10 min, 10 µM [8]: 17%
- clearance [9]: 3.42 mL/min/kg
- inhibition at 10 min, 10 µM [10]: < 10%
SMILES: Cn1nc(C(F)(F)F)cc1-c1cnc(N2CCc3cc(S(=O)(=O)Nc4c(F)cc(Cl)cc4F)cc(N4CCCC4=O)c32)nc1 [TP-020]
- inhibition [4]: Dose-Dependent Effect
- Activity [5]: 99%
